Assay results of several laboratories.
Protocols differ between the studies behind these lines.
Target: Ephrin type-A receptor 2 (EPHA2, Homo sapiens, UniProt P29317)
Sequence (P29317 613-875, limits assumed, as in one of the studies): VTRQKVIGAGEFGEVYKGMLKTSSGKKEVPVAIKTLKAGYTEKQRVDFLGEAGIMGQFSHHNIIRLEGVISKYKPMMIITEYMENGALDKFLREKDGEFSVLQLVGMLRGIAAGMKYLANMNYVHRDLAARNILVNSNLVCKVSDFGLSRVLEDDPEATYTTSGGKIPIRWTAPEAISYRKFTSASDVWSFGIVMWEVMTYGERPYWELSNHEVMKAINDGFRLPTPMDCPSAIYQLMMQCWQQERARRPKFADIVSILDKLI

COc1cc(Cl)c(C(=O)N[C@@H](CN[C@H]2CC[C@@H](N)CC2)Cc2ccc(C#N)cc2)cc1-c1ccc(CN[C@H](C)c2ccc(C)cc2)o1  remaining activity (enzyme activity; inhibitor; 1 µM): 93%
Cc1ccc(Nc2nccc(N(C)c3ccc4c(C)n(C)nc4c3)n2)cc1S(N)(=O)=O  inhibition (enzyme activity; inhibitor; 0.3 µM): -2%
Cc1cnc(NC2CCOCC2)nc1-n1cnc(C(=O)NC(CN)c2cc(F)cc(Cl)c2)c1 (stereo not shown)  remaining activity (enzyme activity; inhibitor; radiometric; 1 µM): 101%
CNC(=O)c1cc(Oc2ccc(NC(=O)Nc3ccc(Cl)c(C(F)(F)F)c3)cc2)ccn1  inhibition (enzyme activity; inhibitor; 0.3 µM): 23%
COc1cc(Nc2cnc(C#N)c(O[C@H](C)CN(C)C)n2)ncc1-c1cnn(C)c1  remaining activity (enzyme activity; inhibitor; radiometric; 1 µM): 59%
CS(=O)(=O)Nc1cccc(-c2csc(NC(=O)CSc3nc4nccnc4c(=O)n3CCc3ccccc3)n2)c1  inhibition (enzyme activity; inhibitor; 10 µM): 9%
O=C(Nc1cnc(Oc2ccc(F)cc2)nc1)N1CCc2ncccc2[C@@H]1c1ccc(F)cc1  remaining binding (cell-free assay; competition with immobilised ligand; 1 µM): 99%
FC(F)c1nc2ccccc2n1-c1nc(N2CCOCC2)nc(N2CCOCC2)n1  remaining activity (enzyme activity; inhibitor; 10 µM): 106%
COc1ccc2c(O[C@@H]3C[C@H]4C(=O)N[C@]5(C(=O)O)CC5/C=C\CCCCC[C@H](NC(=O)OC5CCCC5)C(=O)N4C3)cc(-c3csc(NC(=O)C(C)C)n3)nc2c1C (stereo partly shown)  remaining binding (cell-free assay; competition with immobilised ligand; 1 µM): 80%
CC(C)(C)c1nc(-c2cccc(NS(=O)(=O)c3c(F)cccc3F)c2F)c(-c2ccnc(N)n2)s1  remaining activity (enzyme activity; inhibitor; radiometric; 1 µM): 133%
O=C(Nc1cnn(-c2csc(C(=O)NC3COC3)c2)c1)Nc1c(F)cccc1Cl  remaining activity (enzyme activity; inhibitor; 5 µM): 97.9%
N#CC1(c2ccccn2)CCN(Cc2cc(C(=O)N3CCCC3)c(=O)n3ccccc23)CC1  remaining binding (cell-free assay; competition with immobilised ligand; 1 µM): 86%
CNC(=O)c1cc2c(Oc3ccc(NC(=O)C4(C(=O)Nc5ccc(F)cc5)CC4)cc3)ccnc2cc1OC  inhibition (enzyme activity; inhibitor; radiometric; 1 µM): 96%
Cc1ccc(NC(=O)c2ccc(C)c(C(F)(F)F)c2)cc1C#Cc1nn(C2CCC(O)CC2)c2ncnc(N)c12 (stereo not shown)  remaining signal (cell-free assay; 10 µM): -3%
CCN(CC)c1ccc(C2=NNC(=O)CC2C)cc1[N+](=O)[O-] (stereo not shown)  remaining activity (enzyme activity; inhibitor; 10 µM): 97%
Cc1cc(-n2nc(Cc3cc(F)cc(C(F)(F)F)c3)nc2C)ccc1C(N)=O  remaining binding (cell-free assay; competition with immobilised ligand; 1 µM): 100%
COc1cc2ncnc(Nc3ccc(Oc4ccccc4)c(C)c3C)c2cc1OC  inhibition (enzyme activity; inhibitor; 1 µM): 2%
COc1ccc2c(c1)O[C@@H](c1ccc(OC)c(OC)c1)C[C@H]2NC(=O)C1(c2ccc3c(c2)OC(F)(F)O3)CC1  remaining binding (cell-free assay; competition with immobilised ligand; 1 µM): 95%
CSc1nc(C)c(-c2ccnc(Nc3ccc(N4CCOCC4)cc3)c2)[nH]1  inhibition (cell-free assay; inhibitor; 10 µM): 17.1%
CCN(CC)CCNC(=O)c1c(C)[nH]c(/C=C2\C(=O)Nc3ccc(F)cc32)c1C  inhibition (enzyme activity; inhibitor; 10 µM): 52%
Nc1ncnc2occ(-c3ccc(NC(=O)Nc4cc(C(F)(F)F)ccc4F)cc3)c12  remaining signal (cell-free assay; 20 µM): 0%
Cc1cc(NC(=O)c2cccc3cc(-c4cccc5[nH]nc(N)c45)ccc23)ccc1F  activity vs control (enzyme activity; inhibitor; 0.1 µM): 103%
C#Cc1cccc(Nc2ncnc3cc(OCCOC)c(OCCOC)cc23)c1  remaining signal (cell-free assay; 0.5 µM): 91.3%
O=C(Nc1cnn(-c2csc(C(=O)NC3COC3)c2)c1)Nc1ccccc1Cl  remaining activity (enzyme activity; inhibitor; 5 µM): 101%
COc1ccc(COc2ccc(Cc3cnc(N)nc3N)cc2OC)cc1  remaining signal (cell-free assay; 0.5 µM): 107%
CS(=O)(=O)N1CCCC(NC(=O)[C@H](CCC2CCCCC2)NC(=O)c2ccc(CNc3ncnc4c3nnn4-c3ccccc3)cc2)C1 (stereo partly shown)  remaining binding (cell-free assay; competition with immobilised ligand; 0.1 µM): 100%
O=C1Nc2ccc(Cl)cc2C1=Cc1cc(Cl)c(O)c(Cl)c1  remaining signal (cell-free assay; 0.5 µM): 95%
CNCc1ccccc1-c1csc([C@H](C)Nc2nc(C)nc3cc(OC)c(OC)cc23)c1  remaining binding (cell-free assay; competition with immobilised ligand; 1 µM): 80%
CC(C)(O)[C@H]1CC[C@H](Nc2ccc3ncc(-c4cccc(C(F)(F)F)c4)n3n2)CC1  remaining activity (enzyme activity; inhibitor; 1 µM): 93.9%
O=C(NC[C@@H]1[C@H]2CN(C(=O)OCc3cc(C(F)(F)F)cc(C(F)(F)F)c3)C[C@@H]12)c1ccc2[nH]nnc2c1  remaining binding (cell-free assay; competition with immobilised ligand; 1 µM): 79%
Nc1nc(NC2CCCCC2)sc1C(=O)c1ccccc1  remaining activity (enzyme activity; inhibitor; 10 µM): 110%
